Measured values reported in ChEMBL document CHEMBL1649065, “Solomonsterols A and B from Theonella swinhoei. The first example of C-24 and C-23 sulfated sterols from a marine source endowed with a PXR agonistic activity” (J Med Chem, 2011).
Calls of active or inactive are those of the source. No cut-off for these calls is given here.

What was measured:
RAW264.7 [1] = test: Immunomodulatory activity in mouse RAW264.7 cells assessed as inhibition of IL1-beta mRNA expression at 50 uM by RT-PCR analysis; type: functional
Outline: (§1)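 RAW264.7 macrophages incubated 24 h with 10 and 50 μM plus bacterial LPS; total RNA extracted with TRIZOL, 50 ng template amplified by SYBR Green real-time PCR (0.2 μM each primer, 40 cycles), triplicate reactions; CT normalised to GAPDH, relative expression as 2^-ΔΔCT.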

RAW264.7 [2] = test: Immunomodulatory activity in mouse RAW264.7 cells assessed as effect on TNFalpha mRNA expression at 10 to 50 uM by RT-PCR analysis; type: functional, cell-based; outline: as §1
RAW264.7 [3] = test: Cytotoxicity against mouse RAW264.7 cells at 10 to 50 uM; type: cell-based; conditions: raw264.7, 50 µM
Outline: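 Murine macrophages exposed to 10 and 50 μM in presence of bacterial LPS; at end of experiment viability scored by trypan blue exclusion.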

[4] = molecular target: T1, Nuclear receptor subfamily 1 group I member 2 (Homo sapiens, UniProt O75469); test: Induction of PXR-mediated MDR1 gene expression in human HepG2 cells at 50 uM by RT-PCR analysis; type: cell-based; conditions: hepg2, 50 µM
T1 sequence (O75469 whole entry): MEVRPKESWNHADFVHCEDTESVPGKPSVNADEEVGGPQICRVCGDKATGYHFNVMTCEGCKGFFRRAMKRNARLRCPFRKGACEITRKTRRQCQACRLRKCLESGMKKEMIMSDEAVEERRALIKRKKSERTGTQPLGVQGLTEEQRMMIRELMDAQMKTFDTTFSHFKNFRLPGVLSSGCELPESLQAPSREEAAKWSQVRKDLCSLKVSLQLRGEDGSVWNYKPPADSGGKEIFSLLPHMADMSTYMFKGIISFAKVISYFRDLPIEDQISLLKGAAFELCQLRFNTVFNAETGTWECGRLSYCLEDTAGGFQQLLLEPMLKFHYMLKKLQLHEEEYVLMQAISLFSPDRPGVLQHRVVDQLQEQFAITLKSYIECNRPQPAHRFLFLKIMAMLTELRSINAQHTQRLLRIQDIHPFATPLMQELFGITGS
Outline: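 HepG2 hepatocytes treated with compound; mRNA quantified by SYBR Green real-time PCR in triplicate, CT normalised to GAPDH, relative expression computed as 2^-ΔΔCT.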

[5] = molecular target: T2, PXR (nuclear receptor subfamily 1 group I member 2) (Homo sapiens, UniProt O75469); test: Transactivation of PXR in human HepG2 cells assessed as induction of luciferase activity at 50 uM by luciferase reporter gene assay relative to control; conditions: read-out: FC
T2 sequence (O75469 whole entry): T1 sequence (O75469 whole entry)

| SMILES | inhibition at 50 µM (RAW264.7 [1]) [%] | Activity (RAW264.7 [2]) | Activity (RAW264.7 [3]) | Activity [4] | fold induction at 50 µM [5] |
| --- | --- | --- | --- | --- | --- |
| C[C@H](CCCOS(=O)(=O)[O-])[C@H]1CC[C@H]2[C@@H]3CC[C@H]4C[C@H](OS(=O)(=O)[O-])[C@@H](OS(=O)(=O)[O-])C[C@]4(C)[C@H]3CC[C@]12C.[Na+].[Na+].[Na+] [SOLOMONSTEROL A] | 50 | inactive | Non-toxic | Active | 4 |
| C[C@H](CCOS(=O)(=O)[O-])[C@H]1CC[C@H]2[C@@H]3CC[C@H]4C[C@H](OS(=O)(=O)[O-])[C@@H](OS(=O)(=O)[O-])C[C@]4(C)[C@H]3CC[C@]12C.[Na+].[Na+].[Na+] [SOLOMONSTEROL B] | 50 | inactive | Non-toxic | Active | 4 |
